Data from ChEMBL document CHEMBL5126676, “Identification of Inhibitors of the Schistosoma mansoni VKR2 Kinase Domain” (ACS Med Chem Lett, 2022).
Calls of active or inactive are those of the source. The rule behind the calls is not given here.

Tests used:
Venus kinase receptor 2 [1] = biological target: T1, Venus kinase receptor 2 (Schistosoma mansoni, UniProt D5JEH1); experiment: Binding affinity to Schistosoma mansoni N-terminal His6-tagged full-length VKR2 kinase domain expressed in baculovirus infected Sf9 insect cells in presence of ATPgammaS by SPR analysis
Schistosoma mansoni [2] = experiment: Antischistosomal activity against adult Schistosoma mansoni assessed as reduction in worm motility at 10 uM measured after 2 hrs by inverted microscopy; type: functional, organism-based
Outline: (§1)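 Adult S. mansoni worms exposed ex vivo to 10 μM compound. Observed at 2, 5 and 24 h and scored with an observation-based severity system. Descriptors recorded: degenerating, uncoordinated, slow, on sides (no adherence to the well floor by oral or ventral sucker), and tegument blebs. Three to five biological singleton assays.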

Schistosoma mansoni [3] = experiment: Antischistosomal activity against adult Schistosoma mansoni assessed as loss of worm ability to adhere to well floor at 10 uM measured after 2 hrs by inverted microscopy; type: functional, organism-based; outline: as §1
Schistosoma mansoni [4] = experiment: Antischistosomal activity against adult Schistosoma mansoni assessed as worm degeneration at 10 uM measured after 24 hrs by inverted microscopy; type: functional, organism-based; outline: as §1
Schistosoma mansoni [5] = experiment: Antischistosomal activity against adult Schistosoma mansoni assessed as damage to the tegument by measuring blebbing at 10 uM measured after 24 hrs by inverted microscopy; type: functional, organism-based; outline: as §1
Schistosoma mansoni [6] = experiment: Antischistosomal activity against adult Schistosoma mansoni assessed as damage to the tegument by measuring bubbling at 10 uM measured after 24 hrs by inverted microscopy; type: functional, organism-based; outline: as §1
Schistosoma mansoni [7] = experiment: Antischistosomal activity against adult Schistosoma mansoni assessed as reduction in worm motility at 10 uM by worm assay; type: functional, organism-based; conditions: time 2-24 hrs, TDE = time-dependent effect
Outline: (§2)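 Ex vivo adult S. mansoni were incubated with 10 μM compound. Average worm motility per well was recorded by WormAssay over time at 2, 5 and 24 h. Three to five biological assays. Significance was tested by two-tailed Student's t-test.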

Venus kinase receptor 2 [8] = biological target: T1, Venus kinase receptor 2; experiment: Inhibition of Schistosoma mansoni N-terminal His6-tagged full-length VKR2 kinase domain expressed in baculovirus infected Sf9 insect cells assessed as reduction in autophosphorylation measured after 30 mins in presence of ATP by ADP-glo kinase assay
Outline: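 Autophosphorylation of the SmVKR2 kinase domain, used as the read-out because no substrate is known, with 10 μM ATP. Concentration–response curves were run in triplicate, and IC50 was fitted from them; the paper plots mean ± SD.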

Schistosoma mansoni [9] = experiment: Antischistosomal activity against adult Schistosoma mansoni assessed as reduction in worm movement at 10 uM measured after 2 to 24 hrs by inverted microscopy; type: functional, organism-based; conditions: time 2-24 hrs; outline: as §1
Schistosoma mansoni [10] = experiment: Antischistosomal activity against adult Schistosoma mansoni assessed as reduction in worm motility at 10 uM measured after 2 to 24 hrs by worm assay; type: functional, organism-based; conditions: time 2-24 hrs; outline: as §2

T1 sequence (D5JEH1 whole entry, the tested form may be a part): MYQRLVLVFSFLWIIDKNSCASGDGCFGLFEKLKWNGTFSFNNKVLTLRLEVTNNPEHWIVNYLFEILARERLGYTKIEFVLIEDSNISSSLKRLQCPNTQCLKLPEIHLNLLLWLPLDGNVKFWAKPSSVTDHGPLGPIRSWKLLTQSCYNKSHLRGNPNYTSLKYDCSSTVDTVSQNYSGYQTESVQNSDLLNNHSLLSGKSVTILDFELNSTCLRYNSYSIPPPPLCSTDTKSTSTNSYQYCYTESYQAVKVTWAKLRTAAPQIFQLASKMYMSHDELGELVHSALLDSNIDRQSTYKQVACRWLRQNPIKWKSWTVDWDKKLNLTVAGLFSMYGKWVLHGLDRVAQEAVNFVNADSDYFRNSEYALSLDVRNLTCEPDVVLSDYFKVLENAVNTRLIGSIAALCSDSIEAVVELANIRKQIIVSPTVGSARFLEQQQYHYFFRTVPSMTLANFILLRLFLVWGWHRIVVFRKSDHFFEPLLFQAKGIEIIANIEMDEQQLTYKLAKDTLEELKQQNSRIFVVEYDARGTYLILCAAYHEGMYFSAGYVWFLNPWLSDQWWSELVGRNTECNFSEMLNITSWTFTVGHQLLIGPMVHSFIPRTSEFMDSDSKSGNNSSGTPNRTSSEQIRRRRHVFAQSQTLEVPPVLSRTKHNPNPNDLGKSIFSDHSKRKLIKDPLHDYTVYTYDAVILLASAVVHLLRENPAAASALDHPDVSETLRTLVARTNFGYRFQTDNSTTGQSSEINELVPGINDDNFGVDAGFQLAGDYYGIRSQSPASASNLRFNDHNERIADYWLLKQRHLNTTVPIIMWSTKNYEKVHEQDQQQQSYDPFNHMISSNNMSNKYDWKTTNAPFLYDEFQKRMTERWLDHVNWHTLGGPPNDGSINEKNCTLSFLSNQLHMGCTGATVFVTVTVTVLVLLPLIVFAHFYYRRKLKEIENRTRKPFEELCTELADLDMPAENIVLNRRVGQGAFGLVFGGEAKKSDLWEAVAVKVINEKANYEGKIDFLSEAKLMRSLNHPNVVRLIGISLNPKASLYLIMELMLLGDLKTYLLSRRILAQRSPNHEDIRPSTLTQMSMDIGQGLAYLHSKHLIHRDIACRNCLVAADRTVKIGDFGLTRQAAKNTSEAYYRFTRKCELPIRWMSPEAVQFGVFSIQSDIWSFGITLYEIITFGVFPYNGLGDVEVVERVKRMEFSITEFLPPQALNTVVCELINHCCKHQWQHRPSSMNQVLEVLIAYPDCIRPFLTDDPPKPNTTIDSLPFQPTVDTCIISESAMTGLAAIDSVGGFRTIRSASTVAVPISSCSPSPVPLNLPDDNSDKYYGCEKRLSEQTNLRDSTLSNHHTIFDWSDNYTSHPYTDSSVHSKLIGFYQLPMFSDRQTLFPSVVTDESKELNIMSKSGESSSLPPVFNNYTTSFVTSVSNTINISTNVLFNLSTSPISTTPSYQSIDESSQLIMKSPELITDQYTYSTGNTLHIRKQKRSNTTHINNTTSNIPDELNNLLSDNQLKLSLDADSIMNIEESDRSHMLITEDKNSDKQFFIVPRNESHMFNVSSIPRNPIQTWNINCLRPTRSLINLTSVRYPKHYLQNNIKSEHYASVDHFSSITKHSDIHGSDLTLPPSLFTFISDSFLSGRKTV

With `NC(=O)Nc1sc(-c2ccc(F)cc2)cc1C(N)=O` as the molecule, how does the Kd (Venus kinase receptor 2 [1]) read?
The Kd was 16 µM.

For `NCCNS(=O)(=O)c1ccc(-c2ccnc3[nH]ccc23)cc1`, which Kd (Venus kinase receptor 2 [1]) is on record?
The Kd was 2.53 µM.

`CC(C)Oc1ccc2c(-c3ccnc(Nc4ccc(N5CCN(C)CC5)cc4)n3)cnn2n1` was tested. Which Kd (Venus kinase receptor 2 [1]) did it give?
Its Kd is 3.4 µM.

What about the Activity (Schistosoma mansoni [2]) of the same molecule?
The Activity was “Active”.

And the Activity (Schistosoma mansoni [3])?
The Activity was “Active”.

And the Activity (Schistosoma mansoni [4])?
The Activity was “Active”.

What about the Activity (Schistosoma mansoni [5]) of the same molecule?
The Activity was “Active”.

And the Activity (Schistosoma mansoni [6])?
Its Activity is “Active”.

And the Activity (Schistosoma mansoni [7])?
The Activity was “Tde”.

And the IC50 (Venus kinase receptor 2 [8])?
Its IC50 is 20.1 µM.

Which Kd (Venus kinase receptor 2 [1]) does the source give for `Nc1nc(N)c2nc(-c3ccccc3)[nH]c2n1` here?
Its Kd is 82 µM.

How did the Kd (Venus kinase receptor 2 [1]) turn out when `Cc1n[nH]c2cc(Nc3ccnc(Nc4cccc(CN5CCOCC5)c4)n3)ccc12` was run?
Its Kd is 39 µM.

With `CN(C)CCNS(=O)(=O)c1ccc(-c2ccnc3[nH]ccc23)cc1` as the molecule, how does the Kd (Venus kinase receptor 2 [1]) read?
The Kd was 8.2 µM.

What does the source list for `O=C(Nc1n[nH]c2cnc(-c3ccc(O)cc3)cc12)C1CC1`?
Kd (Venus kinase receptor 2 [1]): 170 µM; Activity (Schistosoma mansoni [9]): Active; Activity (Schistosoma mansoni [10]): Active

With `Cc1cccc(Nc2nc(N[C@H]3CCCC[C@H]3N)ncc2C(N)=O)c1` as the molecule, how does the Kd (Venus kinase receptor 2 [1]) read?
Its Kd is 1.96 µM.

And the Activity (Schistosoma mansoni [9])?
Its Activity is “Active”.

And the Activity (Schistosoma mansoni [10])?
Its Activity is “Active”.

And the IC50 (Venus kinase receptor 2 [8])?
The IC50 was 5.69 µM.

Which Kd (Venus kinase receptor 2 [1]) does the source give for `CNC(=O)c1ccccc1Nc1nc(Nc2cccc(CS(C)(=O)=O)c2)ncc1C` here?
Its Kd is 0.44 µM.

What about the IC50 (Venus kinase receptor 2 [8]) of the same molecule?
Its IC50 is 6.47 µM.

Which Kd (Venus kinase receptor 2 [1]) does the source give for `CS(=O)(=O)Nc1ccc(-c2ccnc3[nH]ccc23)cc1` here?
The Kd was 7.8 µM.

With `Nc1n[nH]c2cnc(-c3ccccc3)cc12` as the molecule, how does the Kd (Venus kinase receptor 2 [1]) read?
The Kd was 47 µM.

With `Cc1cccc(Nc2nc(NCCN)ncc2C(N)=O)c1` as the molecule, how does the Kd (Venus kinase receptor 2 [1]) read?
The Kd was 4.5 µM.
